In ChEMBL document CHEMBL1145471, “Small molecule regulators of autophagy identified by an image-based high-throughput screen” (Proc Natl Acad Sci U S A, 2007):

Legend:
Assay type in all cases: functional
H4 [1] = assay: Increase in light chain 3-GFP+ autophagosome vesicle number per cell in human H4 cells at 7.71 uM after 24 hrs by high throughput fluorescence microscopy relative to control
Outline: (§1)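 H4 cells stably expressing LC3-GFP were grown in DMEM with 10% FBS and 2 mM L-glutamine at 37°C, 5% CO2. They were exposed to each compound for 24 h, with DMSO as negative and rapamycin as positive control. Cells were then fixed in 4% paraformaldehyde and stained with 3 μg/ml DAPI. High-throughput fluorescence imaging scored LC3-GFP spot number, size and intensity, expressed relative to DMSO. Mean ± SD of triplicates; experiments repeated three times.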

H4 [2] = assay: Increase in light chain 3-GFP+ autophagosome vesicle number per cell in human H4 cells at 4.8 uM after 24 hrs by high throughput fluorescence microscopy relative to control
Outline: (§2)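 H4 cells stably expressing LC3-GFP, kept in DMEM/10% FBS at 37°C, 5% CO2, were seeded in 96-well plates and exposed to compound for 24 h. Cells were then fixed in 4% paraformaldehyde and stained with 3 μg/ml DAPI. Automated fluorescence microscopy scored the number, size and intensity of LC3-GFP spots. Values are percent of DMSO wells, in triplicate, mean ± SD. Rapamycin served as positive control.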

H4 [3] = assay: Increase in light chain 3-GFP+ autophagosome vesicle area per cell in human H4 cells at 7.71 uM after 24 hrs by high throughput fluorescence microscopy relative to control
Outline: (§3)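 H4 cells stably expressing LC3-GFP, seeded in 96-well plates and exposed to compound for 24 h; screening concentrations were 3–12 μM, with rapamycin 0.22 μM and bafilomycin A1 0.40 μM. Cells fixed in 4% paraformaldehyde and stained with 3 μg/ml DAPI. Number, size and intensity of LC3-GFP spots measured by high-throughput fluorescence microscopy and expressed as percent of DMSO-treated wells. Rapamycin was the positive control. Triplicate wells, mean ± SD; experiments repeated three times.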

H4 [4] = assay: Increase in light chain 3-GFP+ autophagosome vesicle area per cell in human H4 cells at 4.8 uM after 24 hrs by high throughput fluorescence microscopy relative to control
Outline: (§4)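 H4 cells stably expressing LC3-GFP, seeded in 96-well plates and exposed to compound for 24 h; fixed in 4% paraformaldehyde, nuclei stained with 3 μg/ml DAPI. Automated fluorescence microscopy scored number, size and intensity of LC3-GFP spots; values expressed relative to DMSO-treated wells, rapamycin positive control. Triplicate wells, mean ± SD; experiments repeated three times.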

H4 [5] = assay: Increase in light chain 3-GFP+ autophagosome vesicle intensity per cell in human H4 cells at 7.71 uM after 24 hrs by high throughput fluorescence microscopy relative to control; outline: as §1
H4 [6] = assay: Increase in light chain 3-GFP+ autophagosome vesicle intensity per cell in human H4 cells at 4.8 uM after 24 hrs by high throughput fluorescence microscopy relative to control; outline: as §4
H4 [7] = assay: Induction of light chain 3-GFP level in human H4 cells at 4.8 uM after 24 hrs by high throughput fluorescence microscopy relative to control; outline: as §2
H4 [8] = assay: Effect on FYVE-RFP+ vesicle intensity per cell in human H4 cells after 2 hrs relative to control; set-up: concentration or dose not given beside the values
Outline: (§5)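 H4 cells stably expressing FYVE-RFP (H4-FYVE), grown in DMEM with 10% FBS, penicillin/streptomycin and 2 mM L-glutamine at 37°C, 5% CO2, seeded in 96-well plates and exposed to compound. Fixed in 4% paraformaldehyde, nuclei stained with 3 μg/ml DAPI, FYVE-RFP+ vesicles quantified by high-throughput fluorescence microscopy against DMSO control. Triplicate wells, mean ± SD.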

H4 [9] = assay: Effect on FYVE-RFP+ vesicle intensity per cell in human H4 cells after 4 hrs relative to control; set-up: concentration or dose not given beside the values; outline: as §5
H4 [10] = assay: Effect on FYVE-RFP+ vesicle intensity per cell in human H4 cells after 8 hrs relative to control; set-up: concentration or dose not given beside the values; outline: as §5
H4 [11] = assay: Increase in long-lived protein degradation in human H4 cells after 1 hr relative to control; set-up: concentration or dose not given beside the values
H4 [12] = assay: Increase in long-lived protein degradation in human H4 cells after 2 hrs relative to control; set-up: concentration or dose not given beside the values
H4 [13] = assay: Increase in long-lived protein degradation in human H4 cells after 4 hrs relative to control; set-up: concentration or dose not given beside the values
H4 [14] = assay: Increase in long-lived protein degradation in human H4 cells after 24 hrs relative to control; set-up: concentration or dose not given beside the values
H4 [15] = assay: Induction of light chain 3-GFP level in human H4 cells at 7.71 uM after 24 hrs by high throughput fluorescence microscopy relative to control
Outline: (§6)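 H4 cells stably expressing LC3-GFP, grown in DMEM with 10% FBS, penicillin/streptomycin and 2 mM L-glutamine at 37°C, 5% CO2. Cells were seeded in 96-well plates and exposed to library compounds at 3–12 μM for 24 h, then fixed in 4% paraformaldehyde and stained with 3 μg/ml DAPI. LC3-GFP spot number, size and intensity were measured by high-throughput fluorescence microscopy and expressed relative to DMSO. Triplicates, mean ± SD.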

H4 [16] = assay: Increase in light chain 3-GFP+ autophagosome vesicle number per cell in human H4 cells at 8.9 uM after 24 hrs by high throughput fluorescence microscopy relative to control; outline: as §6
H4 [17] = assay: Increase in light chain 3-GFP+ autophagosome vesicle area per cell in human H4 cells at 8.9 uM after 24 hrs by high throughput fluorescence microscopy relative to control; outline: as §3
H4 [18] = assay: Increase in light chain 3-GFP+ autophagosome vesicle intensity per cell in human H4 cells at 8.9 uM after 24 hrs by high throughput fluorescence microscopy relative to control; outline: as §1
H4 [19] = assay: Induction of light chain 3-GFP level in human H4 cells at 8.9 uM after 24 hrs by high throughput fluorescence microscopy relative to control; outline: as §6
H4 [20] = assay: Increase in light chain 3-GFP+ autophagosome vesicle number per cell in human H4 cells at 12.7 uM after 24 hrs by high throughput fluorescence microscopy relative to control; outline: as §1
H4 [21] = assay: Increase in light chain 3-GFP+ autophagosome vesicle area per cell in human H4 cells at 12.7 uM after 24 hrs by high throughput fluorescence microscopy relative to control
H4 [22] = assay: Increase in light chain 3-GFP+ autophagosome vesicle intensity per cell in human H4 cells at 12.7 uM after 24 hrs by high throughput fluorescence microscopy relative to control
H4 [23] = assay: Induction of light chain 3-GFP level in human H4 cells at 12.7 uM after 24 hrs by high throughput fluorescence microscopy relative to control; outline: as §6
H4 [24] = assay: Increase in light chain 3-GFP+ autophagosome vesicle area per cell in human H4 cells at 11.3 uM after 24 hrs by high throughput fluorescence microscopy relative to control; outline: as §4
H4 [25] = assay: Increase in light chain 3-GFP+ autophagosome vesicle number per cell in human H4 cells at 7.4 uM after 24 hrs by high throughput fluorescence microscopy relative to control; outline: as §2
H4 [26] = assay: Increase in light chain 3-GFP+ autophagosome vesicle intensity per cell in human H4 cells at 11.3 uM after 24 hrs by high throughput fluorescence microscopy relative to control; outline: as §4
H4 [27] = assay: Induction of light chain 3-GFP level in human H4 cells at 7.4 uM after 24 hrs by high throughput fluorescence microscopy relative to control; outline: as §2
H4 [28] = assay: Increase in light chain 3-GFP+ autophagosome vesicle number per cell in human H4 cells at 0.4 uM after 24 hrs by high throughput fluorescence microscopy relative to control; outline: as §4
H4 [29] = assay: Increase in light chain 3-GFP+ autophagosome vesicle area per cell in human H4 cells at 0.4 uM after 24 hrs by high throughput fluorescence microscopy relative to control; outline: as §4
H4 [30] = assay: Increase in light chain 3-GFP+ autophagosome vesicle intensity per cell in human H4 cells at 0.4 uM after 24 hrs by high throughput fluorescence microscopy relative to control; outline: as §4
H4 [31] = assay: Induction of light chain 3-GFP level in human H4 cells at 0.4 uM after 24 hrs by high throughput fluorescence microscopy relative to control; outline: as §2
H4 [32] = assay: Increase in light chain 3-GFP+ autophagosome vesicle number per cell in human H4 cells at 8.5 uM after 24 hrs by high throughput fluorescence microscopy relative to control; outline: as §6
H4 [33] = assay: Increase in light chain 3-GFP+ autophagosome vesicle area per cell in human H4 cells at 8.5 uM after 24 hrs by high throughput fluorescence microscopy relative to control; outline: as §3
H4 [34] = assay: Increase in light chain 3-GFP+ autophagosome vesicle intensity per cell in human H4 cells at 8.5 uM after 24 hrs by high throughput fluorescence microscopy relative to control; outline: as §1
H4 [35] = assay: Induction of light chain 3-GFP level in human H4 cells at 8.5 uM after 24 hrs by high throughput fluorescence microscopy relative to control; outline: as §6
H4 [36] = assay: Increase in light chain 3-GFP+ autophagosome vesicle number per cell in human H4 cells at 6.8 uM after 24 hrs by high throughput fluorescence microscopy relative to control; outline: as §1
H4 [37] = assay: Increase in light chain 3-GFP+ autophagosome vesicle area per cell in human H4 cells at 6.8 uM after 24 hrs by high throughput fluorescence microscopy relative to control; outline: as §3
H4 [38] = assay: Increase in light chain 3-GFP+ autophagosome vesicle intensity per cell in human H4 cells at 6.8 uM after 24 hrs by high throughput fluorescence microscopy relative to control; outline: as §1
H4 [39] = assay: Induction of light chain 3-GFP level in human H4 cells at 6.8 uM after 24 hrs by high throughput fluorescence microscopy relative to control; outline: as §6
H4 [40] = assay: Increase in light chain 3-GFP+ autophagosome vesicle number per cell in human H4 cells at 3.8 uM after 24 hrs by high throughput fluorescence microscopy relative to control; outline: as §4
H4 [41] = assay: Increase in light chain 3-GFP+ autophagosome vesicle area per cell in human H4 cells at 3.8 uM after 24 hrs by high throughput fluorescence microscopy relative to control; outline: as §4
H4 [42] = assay: Increase in light chain 3-GFP+ autophagosome vesicle intensity per cell in human H4 cells at 3.8 uM after 24 hrs by high throughput fluorescence microscopy relative to control; outline: as §4
H4 [43] = assay: Induction of light chain 3-GFP level in human H4 cells at 3.8 uM after 24 hrs by high throughput fluorescence microscopy relative to control; outline: as §2
H4 [44] = assay: Induction of light chain 3-GFP level in human H4 cells at 4.9 uM after 24 hrs by high throughput fluorescence microscopy relative to control; outline: as §2
H4 [45] = assay: Increase in light chain 3-GFP+ autophagosome vesicle area per cell in human H4 cells at 4.9 uM after 24 hrs by high throughput fluorescence microscopy relative to control; outline: as §4
H4 [46] = assay: Increase in light chain 3-GFP+ autophagosome vesicle intensity per cell in human H4 cells at 4.9 uM after 24 hrs by high throughput fluorescence microscopy relative to control; outline: as §4
H4 [47] = assay: Increase in light chain 3-GFP+ autophagosome vesicle number per cell in human H4 cells at 4.9 uM after 24 hrs by high throughput fluorescence microscopy relative to control; outline: as §2

NCCNS(=O)(=O)c1cccc2cnccc12
Activity (H4 [1]): 130.98% | Activity (H4 [2]): 181.04% | Activity (H4 [3]): 139.79% | Activity (H4 [4]): 172.66% | Activity (H4 [5]): 156.16% | Activity (H4 [6]): 15083% | Activity (H4 [7]): 49.3% | Activity (H4 [8]): 102.35% | Activity (H4 [9]): 79.63% | Activity (H4 [10]): 83.01% | Activity (H4 [11]): 100.94% | Activity (H4 [12]): 91.55% | Activity (H4 [13]): 96.55% | Activity (H4 [14]): 96.19% | Activity (H4 [15]): 96.7%

C[C@H]([C@H](C)N1CC(=O)NC(=O)C1)N1CC(=O)NC(=O)C1
Activity (H4 [16]): 339.59% | Activity (H4 [17]): 402.47% | Activity (H4 [18]): 483.18% | Activity (H4 [19]): 45.03%

C[C@@]12C(=O)OC(=O)[C@]1(C)[C@H]1CC[C@@H]2O1 [CANTHARIDIN]
Activity (H4 [20]): 259.49% | Activity (H4 [21]): 332.84% | Activity (H4 [22]): 463.81% | Activity (H4 [23]): 24.47%

C[C@@]1(CO)[C@H](O)CC[C@@]2(C)[C@H]1CC[C@H]1C[C@@H]3C[C@@]12CC[C@]3(O)CO [APHIDICOLIN]
Activity (H4 [24]): 275.5% | Activity (H4 [25]): 216.53% | Activity (H4 [26]): 350.13% | Activity (H4 [27]): 73.06%

CO/C1=C\C(C)=C\[C@@H](C)[C@@H](O)[C@@H](C)C/C(C)=C/C=C/[C@H](OC)[C@@H]([C@@H](C)[C@@H](O)[C@H](C)[C@@]2(O)C[C@@H](O)[C@H](C)[C@@H](C(C)C)O2)OC1=O [BAFILOMYCIN A1]
Activity (H4 [28]): 691.15% | Activity (H4 [29]): 1608.62% | Activity (H4 [30]): 4027.54% | Activity (H4 [31]): 71.96%

Cc1coc2c1C(=O)C(=O)c1c-2ccc2c1CCCC2(C)C [TANSHINONE IIA]
Activity (H4 [32]): 210.24% | Activity (H4 [33]): 264.51% | Activity (H4 [34]): 273.72% | Activity (H4 [35]): 79.77%

COc1cc(/C=C/C(=O)CC(=O)/C=C/c2ccc(O)c(OC)c2)ccc1O [CURCUMIN]
Activity (H4 [36]): 59.32% | Activity (H4 [37]): 228.38% | Activity (H4 [38]): 249.22% | Activity (H4 [39]): 59.32%

C/C=C(/C)C(=O)O[C@H]1C(C)=C2[C@H]([C@@H]1OC(=O)CCCCCCC)[C@@](C)(OC(C)=O)C[C@H](OC(=O)CCC)[C@@]1(O)[C@H]2OC(=O)[C@@]1(C)O [THAPSIGARGIN]
Activity (H4 [40]): 193.06% | Activity (H4 [41]): 199.81% | Activity (H4 [42]): 187.15% | Activity (H4 [43]): 63.77%

C=C1[C@@H](C)[C@H]2[C@H](Cc3ccccc3)NC(=O)[C@]23[C@H](OC(C)=O)/C=C/[C@@](C)(O)C(=O)[C@@H](C)C/C=C/[C@H]3[C@@H]1O [CYTOCHALASIN D]
Activity (H4 [44]): 71.84% | Activity (H4 [45]): 306.27% | Activity (H4 [46]): 378.77% | Activity (H4 [47]): 258.44%
